In ChEMBL document CHEMBL2380223, “A thiocarbamate inhibitor of endothelial lipase raises HDL cholesterol levels in mice” (Bioorg Med Chem Lett, 2013):
Calls of active or inactive are those of the source. The calls are words filed in the database; no cut-off is given here.

What was measured:
[1] = molecular target: T1, Endothelial lipase (Homo sapiens, UniProt Q9Y5X9); assay: (§1) Time dependent inhibition of human EL (19 to 500) expressed in HEK293 cells using PED-A1 as substrate by spectrophotometry; format: cell-based
T1 sequence (Q9Y5X9 whole entry): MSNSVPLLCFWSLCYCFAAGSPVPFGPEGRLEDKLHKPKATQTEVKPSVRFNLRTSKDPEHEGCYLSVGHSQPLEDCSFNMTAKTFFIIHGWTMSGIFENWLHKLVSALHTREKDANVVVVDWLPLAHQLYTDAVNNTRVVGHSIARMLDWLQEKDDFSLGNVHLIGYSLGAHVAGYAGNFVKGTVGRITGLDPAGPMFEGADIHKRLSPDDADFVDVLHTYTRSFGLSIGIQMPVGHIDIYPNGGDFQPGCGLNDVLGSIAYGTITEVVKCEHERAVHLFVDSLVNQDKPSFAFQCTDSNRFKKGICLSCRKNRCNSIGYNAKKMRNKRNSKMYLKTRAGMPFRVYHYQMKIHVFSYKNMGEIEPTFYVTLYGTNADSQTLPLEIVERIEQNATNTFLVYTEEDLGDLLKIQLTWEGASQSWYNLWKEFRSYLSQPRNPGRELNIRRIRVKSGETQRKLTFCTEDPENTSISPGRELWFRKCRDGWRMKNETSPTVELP

[2] = molecular target: T2, Endothelial lipase (Homo sapiens) (UniProt Q9Y5X9); assay: as §1; format: cell-based
T2 sequence (whole entry): T1 sequence (Q9Y5X9 whole entry)

[3] = test system: Mus musculus; assay: Inhibition of EL in C57BL/6J HL-/- mouse assessed as elevated plasma HDL-C level at 30 to 100 mg/kg, ip bid for 2 days followed by a dose on 3rd day morning measured 1 hr post last dose; format: functional, organism-based
How it was run: (§2)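 C57BL/6J HL-/- (hepatic lipase knockout) mice dosed intraperitoneally with compound or vehicle for three days, at 10, 30 and 100 mg/kg. Plasma lipoproteins, including HDL-C, measured 1 h after the last dose. Percent increase is calculated against vehicle-treated controls, with significance testing between groups.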

[4] = test system: Plasma; assay: Plasma concentration in ip dosed C57BL/6J HL-/- mouse administered for 3 days measured 1 hr post last dose; format: ADME, organism-based; conditions: in vivo
How it was run: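 In HL-/- mice given intraperitoneal doses (10, 30, 100 mg/kg) for three days, plasma compound concentrations were measured 1 h after the final dose. In individual animals, these were correlated with plasma HDL-C and phospholipids.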

[5] = test system: Mus musculus; assay: Increase in plasma HDL-C level in C57BL/6J HL-/- mouse at 100 mg/kg, ip administered for 2 days followed by a dose on 3rd day morning measured 1 hr post last dose relative to vehicle-treated control; format: functional; conditions: route intraperitoneal; how it was run: as §2
[6] = test system: Mus musculus; assay: Increase in plasma HDL-C level in C57BL/6J HL-/- mouse at 30 mg/kg, ip administered for 2 days followed by a dose on 3rd day morning measured 1 hr post last dose relative to vehicle-treated control; format: functional; conditions: route intraperitoneal; how it was run: as §2
[7] = test system: Mus musculus; assay: Increase in plasma HDL-C level in C57BL/6J mouse at 100 mg/kg, ip administered for 2 days followed by a dose on 3rd day morning measured 1 hr post last dose relative to vehicle-treated control; format: functional; conditions: route intraperitoneal
How it was run: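 C57BL/6J mice given vehicle or compound intraperitoneally, five doses over three days; plasma HDL-C measured 1 h after the last dose. Tested at 100 mg/kg. Change is expressed relative to vehicle controls, as means ± SD, n = 8 per group, with significance tested against the vehicle group.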

[8] = molecular target: T3, Lipoprotein lipase (Homo sapiens, UniProt P06858); assay: Inhibition of human LPL expressed in HEK293 cells using PED-A1 as substrate by spectrophotometry
T3 sequence (P06858 whole entry): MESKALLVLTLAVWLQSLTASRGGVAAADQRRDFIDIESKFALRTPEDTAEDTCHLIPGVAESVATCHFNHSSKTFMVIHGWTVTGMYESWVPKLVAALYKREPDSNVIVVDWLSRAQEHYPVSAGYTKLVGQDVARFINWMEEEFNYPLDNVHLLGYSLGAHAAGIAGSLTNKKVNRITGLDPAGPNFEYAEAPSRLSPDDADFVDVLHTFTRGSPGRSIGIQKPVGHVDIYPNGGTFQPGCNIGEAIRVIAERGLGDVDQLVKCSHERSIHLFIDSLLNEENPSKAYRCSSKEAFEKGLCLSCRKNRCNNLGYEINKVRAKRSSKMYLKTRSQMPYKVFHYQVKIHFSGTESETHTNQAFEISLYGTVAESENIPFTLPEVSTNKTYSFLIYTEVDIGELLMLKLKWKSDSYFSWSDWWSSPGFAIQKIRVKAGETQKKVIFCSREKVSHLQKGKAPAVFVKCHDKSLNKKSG

[9] = molecular target: T4, Endothelial lipase (Mus musculus, UniProt Q9WVG5); assay: Inhibition of mouse EL expressed in HEK293 cells using PED-A1 as substrate by spectrophotometry; format: cell-based
T4 sequence (Q9WVG5 whole entry): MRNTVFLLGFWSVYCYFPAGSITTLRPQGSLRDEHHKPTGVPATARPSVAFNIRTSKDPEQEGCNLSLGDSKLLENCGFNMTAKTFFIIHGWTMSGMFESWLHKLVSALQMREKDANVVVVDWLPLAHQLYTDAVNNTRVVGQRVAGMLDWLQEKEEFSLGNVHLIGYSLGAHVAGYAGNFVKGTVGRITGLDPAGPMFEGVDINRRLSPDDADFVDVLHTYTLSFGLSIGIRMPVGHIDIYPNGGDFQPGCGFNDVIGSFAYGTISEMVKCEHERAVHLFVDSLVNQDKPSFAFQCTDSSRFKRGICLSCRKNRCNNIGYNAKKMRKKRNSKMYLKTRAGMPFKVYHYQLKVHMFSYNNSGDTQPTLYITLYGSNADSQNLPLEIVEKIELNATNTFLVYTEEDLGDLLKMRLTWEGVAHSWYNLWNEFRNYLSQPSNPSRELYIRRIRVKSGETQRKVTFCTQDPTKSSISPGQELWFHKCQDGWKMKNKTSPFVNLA

[10] = molecular target: T5, Hepatic triacylglycerol lipase (Homo sapiens, UniProt P11150); assay: Inhibition of human HL expressed in HEK293 cells using PED-A1 as substrate by spectrophotometry
T5 sequence (P11150 whole entry): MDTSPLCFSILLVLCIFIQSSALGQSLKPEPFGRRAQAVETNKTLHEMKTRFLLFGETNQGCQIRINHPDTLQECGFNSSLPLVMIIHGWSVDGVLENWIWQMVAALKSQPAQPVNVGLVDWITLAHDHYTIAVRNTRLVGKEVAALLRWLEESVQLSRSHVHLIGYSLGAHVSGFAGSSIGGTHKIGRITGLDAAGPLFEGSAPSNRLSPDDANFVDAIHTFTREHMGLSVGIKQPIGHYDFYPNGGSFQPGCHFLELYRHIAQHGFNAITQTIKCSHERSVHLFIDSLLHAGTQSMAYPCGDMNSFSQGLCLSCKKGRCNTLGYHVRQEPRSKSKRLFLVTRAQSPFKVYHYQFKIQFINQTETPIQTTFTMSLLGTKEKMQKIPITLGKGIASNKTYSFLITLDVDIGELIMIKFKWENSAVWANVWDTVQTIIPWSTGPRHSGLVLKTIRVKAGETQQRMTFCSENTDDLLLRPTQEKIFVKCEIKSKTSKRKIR

[11] = molecular target: Endothelial lipase (Mus musculus) (UniProt Q9WVG5); assay: Inhibition of EL in C57BL/6J HL-/- mouse assessed as elevated plasma phospholipid level at 30 to 100 mg/kg, ip bid for 2 days followed by a dose on 3rd day morning measured 1 hr post last dose

Compound: O=C(NCCCCCOc1cc(F)cc(F)c1)SCc1nnc(-c2ccccc2)o1
- IC50 [1]: 23 nM

Compound: O=C(NCCCCCCc1ccccc1)SCc1ccccc1F
- inhibition [2]: Active
- Activity [3]: Active
- Drug uptake [4]: Dose-dependent effect
- Activity [5]: 77%
- Activity [6]: 23%
- Activity [7]: 37%
- IC50 [8]: 1690 nM
- IC50 [9]: 680 nM
- IC50 [10]: 1360 nM
- Activity [11]: Active

Compound: O=C(NCCCCCCc1ccccc1)Oc1ccccc1F
- IC50 [9]: 470 nM

Compound: O=C(NCCCCCCc1ccccc1)OCc1ccccc1F
- IC50 [9]: > 33000 nM
